Assay results taken from the EternaBench riboswitch data.

Tested on: MS2 coat protein
Assay: apparent Kd, MS2 coat protein; higher = weaker binding; RNA-MaP array; FMN 200 µM where present
Outline: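 Designs were transcribed by stalled E. coli RNA polymerase on Illumina sequencing-chip clusters. They were titrated with SNAP-549-labelled MS2 coat protein from 0.7 or 1.5 nM, doubling to 3 µM, in 100 mM Tris-HCl pH 7.5, 80 mM KCl, 4 mM MgCl2, BSA, DTT, yeast tRNA and Tween-20, without and then with constant ligand. The apparent Kd is the median of filtered per-cluster fits after normalisation of green signal to red-channel RNA signal and control-cluster median Fmax.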

[1] = designed as: OFF switch for flavin mononucleotide, no ligand
[2] = ligand present: flavin mononucleotide, designed as: OFF switch for flavin mononucleotide
[3] = designed as: ON switch for flavin mononucleotide, no ligand
[4] = ligand present: flavin mononucleotide, designed as: ON switch for flavin mononucleotide

**Q.** What does the source list for “CGCUAAGAGAACGAUACGAGAAGACAUGAGGAUCACCCAUGUAGAAGGACAACGGAAUAAACGUUGUAGGAUAUACAUUUAGCG”?
**A.** apparent Kd [1]: 16.9 nM; apparent Kd [2]: 19.8 nM

**Q.** Which results are given for “GUGCUACAGCUGCGCACGAGACAUGAGGAUCACCCAUGUGACAGAAGGGACUUGUUAAAGGUAGGUCAGGAUAUGUCUUAAAAG”?
**A.** apparent Kd [3]: 148 nM; apparent Kd [4]: 44.2 nM

**Q.** Which “apparent Kd” value [1] does the source give for “CGAUAGGACAGAGGAUAUACGUGCUAGAGAUACUAGCAAAAUUACAACACAUGAGGAUCACCCAUGUAGAAGGCUGUCCUAUCG” here?
**A.** 5.04 nM

**Q.** What about the “apparent Kd” value [2] of the same sequence?
**A.** 6.21 nM

**Q.** “GUCAUGUUAGGAUAUCUAACAUGUGACUUCGGUCACUGUCCAGAGAAGGAACAUGAGGAUCACCCAUGUUGGAC” was tested. Which “apparent Kd” value [1] did it give?
**A.** 14.7 nM

**Q.** And the “apparent Kd” value [2]?
**A.** 15.9 nM

**Q.** For “UGAUAACAUGUAGGAUAUGCAGCAUUGACCACUGCAGAAGGACAUGAGGAUCACCCAUGUACCCAUACUAUGGGAUCACGCAAU”, which “apparent Kd” value [1] is on record?
**A.** 45.9 nM

**Q.** And the “apparent Kd” value [2]?
**A.** 195 nM

**Q.** Which “apparent Kd” value [1] does the source give for “AUCAGCUCGUCAGGAUAUACGUCACUGCGUCAGCUGUGUGGUAAGAUCACAUGAGGAUCACCCAUGUAGAAGGGACGAGCUGAU” here?
**A.** 15.3 nM

**Q.** And the “apparent Kd” value [2]?
**A.** 295 nM

**Q.** What does the source list for “GCGAUUUUGUAAGGAUAUACACCAGUUUCAAGUGUAGAAGGUACUUACAUGAGGAUCACCCAUGUAUACUUGGAUAAUAGUCGC”?
**A.** apparent Kd [3]: 17.4 nM; apparent Kd [4]: 17.5 nM

**Q.** With “AAAUAGCAUGAGGAUAUUGGACUGGAUUCAGUACGAGAAGGCAUGACAUGAGGAUCACCCAUGUUUUGUUGGGA” as the sequence, how does the “apparent Kd” value [1] read?
**A.** 51.7 nM

**Q.** What about the “apparent Kd” value [2] of the same sequence?
**A.** 202 nM

**Q.** With “GGUGUCGCAUGAGGAUAUGGUCAGCUUUGCUGACCAGAAGGCAUGUCAAUAGACAUGAGGAUCACCCAUGUAGUAAAGACACCA” as the sequence, how does the “apparent Kd” value [4] read?
**A.** 37.1 nM

**Q.** What does the source list for “GUUUCGUGAGGAUAUGUGGCUUCGAUCGUGCGAAAGAGGCUACAGAAGGCACAUGAGGAUCACCCAUGUUCCUC”?
**A.** apparent Kd [1]: 38.2 nM; apparent Kd [2]: 536 nM

**Q.** Which results are given for “CCAUGUUAGCAGGAUAUGCAAUUAUUCUUUUACGCAGAAGGGCUUACAUGAGGAUCACCCAUGUAACAUUUCAU”?
**A.** apparent Kd [1]: 18.4 nM; apparent Kd [2]: 77.8 nM

**Q.** Which results are given for “CGCUGUAACGCAGGAUAUGCAUUGGAUUACAAUGCAGAAGGGCGAUUACAUGAGGAUCACCCAUGUGUAAACAGUGAAGAAGAG”?
**A.** apparent Kd [3]: 220 nM; apparent Kd [4]: 41.2 nM

**Q.** Which results are given for “GAUUGUGAAGGAUAUACUGGAGGAGUGCGAUAGAAGCACGAACAUGAGGAUCACCCAUGUAGAAGGUCAGGAGU”?
**A.** apparent Kd [1]: 34.5 nM; apparent Kd [2]: 21.6 nM

**Q.** Which “apparent Kd” value [1] does the source give for “AGUGUGUUAGGAUAUCGCAUAUGCUGGAGGAGGUGGAGUUACGAGAAGGAACAUGAGGAUCACCCAUGUAGGAC” here?
**A.** 28.2 nM

**Q.** And the “apparent Kd” value [2]?
**A.** 26.5 nM

**Q.** For “GGAGCAGGGUGAGGAUAUGUAAAAUUCGAAAGGACAGAAGGCACUUAACCAACAUGAGGAUCACCCAUGUAGGCGACGGCACCA”, which “apparent Kd” value [3] is on record?
**A.** 30 nM

**Q.** What about the “apparent Kd” value [4] of the same sequence?
**A.** 21.8 nM

**Q.** Which “apparent Kd” value [1] does the source give for “GAGUCACUAUUAGAACCGAUACGAACAUGAGGAUCACCCAUGUAGGAUAUGCUAAAAGUUGUGUUGCAGAAGGACAUUUAUCGC” here?
**A.** 9.81 nM

**Q.** And the “apparent Kd” value [2]?
**A.** 9.06 nM

**Q.** “UUUAUGUCAGGAUAUGAGUAGUAGAACAAUAGUACUACUACUCAGAAGGGACAUGAGGAUCACCCAUGUUUCUC” was tested. Which “apparent Kd” value [1] did it give?
**A.** 23.4 nM

**Q.** What about the “apparent Kd” value [2] of the same sequence?
**A.** 143 nM

**Q.** Which results are given for “CAAUAUAACACAGGAUAUGUCUCGUUUACAUGAGGAUCACCCAUGUCCGAAACAGAAGGGUGACCCGAUAUAGGACGUUGGGUG”?
**A.** apparent Kd [3]: 56.3 nM; apparent Kd [4]: 18 nM

**Q.** With “AGUUUACAUGAGGAUCACCCAUGUGAGGAUAUGGUUUCGCUGGCCGUAGCCAGUGGAACCAGAAGGCGCGUGAU” as the sequence, how does the “apparent Kd” value [1] read?
**A.** 87.6 nM

**Q.** And the “apparent Kd” value [2]?
**A.** 164 nM

**Q.** Which results are given for “UAUUUAAGAGGAUAUACAUGAGGAUCACCCAUGUGUGUCUAUACGCGUGAUUUUUCAUGUAGAAGGCUUGGGUA”?
**A.** apparent Kd [1]: 160 nM; apparent Kd [2]: 60.5 nM

**Q.** With “UAAAUGUGAGGAUAUUCGUAGUACACGGAGACGUGUAUUACGGAGAAGGCACAUGAGGAUCACCCAUGUUCCUU” as the sequence, how does the “apparent Kd” value [1] read?
**A.** 22.2 nM

**Q.** What about the “apparent Kd” value [2] of the same sequence?
**A.** 166 nM

**Q.** With “AAAAGACAUGAGGAUCACCCAUGUAAAAACAUGAGAGGAUAUCAUCUGACUUCGGUCAGAUGAGAAGGCUCAUGUC” as the sequence, how does the “apparent Kd” value [3] read?
**A.** 48.7 nM

**Q.** And the “apparent Kd” value [4]?
**A.** 26.9 nM

**Q.** Which results are given for “AAAAAACAUGAGGAUCACCCAUGUGAGGAUAUCGUGCAGAAAAAAAAAAAAAACUGCACGAGAAGGCACAUGAA”?
**A.** apparent Kd [1]: 237 nM; apparent Kd [2]: 460 nM

**Q.** Which results are given for “UCCAGAUCGCGAGGUAGGAGUAGCAGAAGGCGACCGGUGCCAGAUGACAUGAGGAUCACCCAUGUCGAGGAUAUGCUACAGAAU”?
**A.** apparent Kd [1]: 6.49 nM; apparent Kd [2]: 13.2 nM
